Source: ChEMBL document CHEMBL1124004, “Inhibitors of cyclic AMP phosphodiesterase. 3. Synthesis and biological evaluation of pyrido and imidazolyl analogues of 1,2,3,5-tetrahydro-2-oxoimidazo[2,1-b]quinazoline” (J Med Chem, 1988)
The source made the active and inactive calls. No cut-off for these calls is given here.

Key:
[1] = target: T1, Phosphodiesterase 3 (Homo sapiens, UniProt Q14432+Q13370); experiment: Inhibition of platelet cAMP phosphodiesterase
[2] = species on record: Homo sapiens; experiment: Inhibition of ADP induced platelet aggregation; format: functional
Summary of the method: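 Human platelets with ADP as the aggregating stimulus. Each assay was run in triplicate at five inhibitor concentrations. The mean at each concentration was plotted and the IC50 was read graphically.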

[3] = target: T1, Phosphodiesterase 3; experiment: Inhibition of human platelet cAMP phosphodiesterase at 100 uM
[4] = species on record: Homo sapiens; experiment: Inhibition of ADP induced platelet aggregation; inactive; format: functional
[5] = test system: Canis familiaris; experiment: Percent maximum increase in cardiac force in anesthetized dogs using isoproterenol as agonist; inactive at all doses up to 1000 ug/kg; format: functional, organism-based; conditions: Canis lupus familiaris; Heart
Summary of the method: (§1)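 Instrumented, anesthetized dogs. Cardiac force rise from the test agent is expressed as a percent of the maximum cardiac force increase seen in the same animal with isoproterenol as agonist. N = number of experiments.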

[6] = species on record: Canis familiaris; experiment: Dose at which 50% heart rate increase in dogs; format: functional; conditions: Canis lupus familiaris
Summary of the method: (§2)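 Instrumented, anesthetized dogs. Cardiac force, heart rate and blood pressure response curves were plotted against dose. When n > 1, the mean at each dose level was plotted.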

[7] = species on record: Canis familiaris; experiment: Dose at which 50% maximal effect for cardiac force increase in dogs; format: functional; conditions: Canis lupus familiaris, Heart; summary of the method: as §2
[8] = test system: Canis familiaris; experiment: Percent maximum increase in cardiac force in anesthetized dogs using isoproterenol as agonist at 185 nmol/kg; format: functional, Canis lupus familiaris, Heart; summary of the method: as §1
[9] = species on record: Canis familiaris; experiment: Dose at which 50% blood pressure decrease in dogs; format: functional; conditions: Canis lupus familiaris; summary of the method: as §2
[10] = test system: Canis familiaris; experiment: Percent maximum increase in cardiac force in anesthetized dogs using isoproterenol as agonist at greater than 5000 nmol/kg; format: functional, Canis lupus familiaris, Heart
[11] = test system: Canis familiaris; experiment: Percent maximum increase in cardiac force in anesthetized dogs using isoproterenol as agonist at 125 nmol/kg; format: functional, Canis lupus familiaris, Heart; summary of the method: as §1
[12] = test system: Canis familiaris; experiment: Percent maximum increase in cardiac force in anesthetized dogs using isoproterenol as agonist at 75 nmol/kg; format: functional, Canis lupus familiaris, Heart; summary of the method: as §1
[13] = test system: Canis familiaris; experiment: Percent maximum increase in cardiac force in anesthetized dogs using isoproterenol as agonist at 140 nmol/kg; format: functional, Canis lupus familiaris, Heart; summary of the method: as §1

Structure (SMILES)	IC50 [1]	IC50 [2]	other results
O=C1CN2Cc3cc(O)ccc3N=C2N1	3.3 µM	–	–
O=C1CN2Cc3cc(-n4ccnc4)ccc3N=C2N1	0.6 µM	6 µM	ED50 [6]: 0.22 µmol/kg; ED50 [7]: 0.18 µmol/kg; Max CF response [8]: 63%; ED50 [9]: 0.64 µmol/kg
O=C1CN2Cc3cccnc3N=C2N1	330 µM	200 µM	–
O=C1CN2Cc3cnccc3N=C2N1	18 µM	46 µM	Max CF response [10]: 27%; ED50 [6]: > 1 µmol/kg; ED50 [7]: 0.78 µmol/kg; ED50 [9]: > 1 µmol/kg
CC1CC(O)=NN=C1c1ccc(-n2ccnc2)cc1 (configuration not stated) [CI-930]	–	–	ED50 [6]: 0.1 µmol/kg; Max CF response [11]: 72%; ED50 [7]: 0.1 µmol/kg; ED50 [9]: 0.1 µmol/kg
CN(C(=O)CCCOc1ccc2c(c1)CN1CC(=O)NC1=N2)C1CCCCC1 [LIXAZINONE]	–	–	ED50 [6]: 0.03 µmol/kg; ED50 [7]: 0.02 µmol/kg; Max CF response [12]: 71%; ED50 [9]: 0.05 µmol/kg
Cc1[nH]c(=O)c(C#N)cc1-c1ccncc1 [MILRINONE]	–	–	ED50 [6]: 0.19 µmol/kg; ED50 [7]: 0.09 µmol/kg; Max CF response [13]: 65%; ED50 [9]: 0.59 µmol/kg
O=C1CN2Cc3ccccc3N=C2N1	8.8 µM	–	–
C[C@@H]1C(=O)NC2=Nc3cccc(Cl)c3CN21 [QUAZINONE]	0.24 µM	–	–
O=C1CN2Cc3ccncc3N=C2N1	26 µM	26 µM	–

More lines, main results first:

IC50 [1]	IC50 [2]	Structure (SMILES)	other results
30 µM	25 µM	O=C1CN2Cc3ncccc3N=C2N1	–
0.7 µM	23 µM	O=C1CN2Cc3cc(OCCCCCCn4ccnc4)ccc3N=C2N1	–
> 100 µM	–	CCc1[nH]c(=O)[nH]c1C(=O)c1ccncc1 [PIROXIMONE]	inhibition [3]: 40%
2 µM	40 µM	O=C1CN2Cc3cc(OCCn4ccnc4)ccc3N=C2N1	–
250 µM	–	O=C1CN=C(Nc2ccc(-n3ccnc3)cc2)N1	IC50 [4]: Not Active; Max CF response [5]: inactive
0.07 µM	–	Cc1c(Br)ccc2c1CN1C(=N2)NC(=O)C1C (configuration not stated)	–
0.15 µM	–	O=C1CN2Cc3cc(N4CCCCC4)ccc3N=C2N1	–
0.52 µM	–	O=C1CN2Cc3cc(I)ccc3N=C2N1	–
1.5 µM	–	O=C1CN2Cc3cc(Cl)ccc3N=C2N1	–
0.56 µM	–	O=C1CN2Cc3cc(OCc4ccccc4)ccc3N=C2N1	–
